According to the RNAGym collection of RNA variant scans (doi:10.1126/science.aae0568):
Fewer inactive variants are shown than the library holds.

B1: tRNA (parent)
chain: GUUCCGUUGGCGUAAUGGUAACGCGUCUCCCUCCUAAGGAGAAGACUGCGGGUUCGAGUCCCGUACGGAACG

Variants of: B1
Test: yeast fitness relative to wild type (ratio to wild type); higher = fitter; tRNA-Arg(CCU), competitive growth, 37 C, YPD
Method in brief: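 Genotype frequency changes were the basis for Darwinian fitness relative to wild type. The frequencies came from 100-nucleotide paired-end sequencing of gene amplicons from the start population and each end population of pooled yeast strains with tRNA-Arg(CCU) gene variants at the native locus. Competition ran in YPD at 37°C for 24 hours in six replicates, genotypes needed ≥ 100 starting reads, and estimates < 0.5 were set to 0.5.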

Going from U28G G41C G56A to U28G C46U C60A, the yeast fitness falls from 0.562 to ≤ 0.5.

U28G G38C A43G U59C C60G and U28G A57C A65C cannot be ordered by yeast fitness: ≤ 0.5 for the first, ≤ 0.5 for the second.

C29G A43C G51C A57C and C29A G56C C61A cannot be ordered by yeast fitness: ≤ 0.5 for the first, ≤ 0.5 for the second.

Going from C29G A45C A70G to C29G A43G C49G, the yeast fitness falls from 0.573 to 0.532.

U28G G38A A40G G56A C62U and U28C G41A G52U cannot be ordered by yeast fitness: ≤ 0.5 for the first, ≤ 0.5 for the second.

U28G C29A G56A and C29A A37U C49A cannot be ordered by yeast fitness: ≤ 0.5 for the first, ≤ 0.5 for the second.

Compared with U28C G48A, U28C G41C G63A is lower in yeast fitness: 0.866 for the first, ≤ 0.5 for the second.

C29G A36G C66G and U28G A36C G38C C49U cannot be ordered by yeast fitness: ≤ 0.5 for the first, ≤ 0.5 for the second.

First: C29A A42G C61G
Second: U28G C34G G44C C61G
The yeast fitness of the first is lower: 0.533 for the first, 0.558 for the second.

U28G U35G A45U and U28G U32C C49G G52C cannot be ordered by yeast fitness: ≤ 0.5 for the first, ≤ 0.5 for the second.

First: C29G A36U
Second: C29G A36G
The yeast fitness of the first is higher: 0.569 for the first, 0.548 for the second.

C29A A36C G68A and U28C C55G C60A cannot be ordered by yeast fitness: ≤ 0.5 for the first, ≤ 0.5 for the second.

First: C29A U35C G67A
Second: C29G A36U C46G
The yeast fitness of the first is lower: ≤ 0.5 for the first, 0.755 for the second.

Compared with C29A G38A, C29A A40G A43G C55U C61U C66G is lower in yeast fitness: 0.764 for the first, ≤ 0.5 for the second.

C29G A40U A65U and U28C C34G A40G A43G C46G C55U C66U cannot be ordered by yeast fitness: ≤ 0.5 for the first, ≤ 0.5 for the second.

Compared with C29A C55A, C29A C55U is higher in yeast fitness: ≤ 0.5 for the first, 0.603 for the second.

Compared with C29A C33U C55G, C29A C30A is lower in yeast fitness: 0.633 for the first, 0.591 for the second.

First: U28C U54C
Second: U28G C29A
The yeast fitness of the first is higher: 0.909 for the first, ≤ 0.5 for the second.

Going from U28G C29G to C29A A36G A45C G56A, the yeast fitness falls from 0.608 to ≤ 0.5.

Compared with U28G G50C, C29A C46G is lower in yeast fitness: 0.637 for the first, 0.634 for the second.

Compared with U28C U32C, U28C U32A is lower in yeast fitness: 0.935 for the first, 0.754 for the second.

C29G A40U C55A G67C and U28G C55G cannot be ordered by yeast fitness: ≤ 0.5 for the first, ≤ 0.5 for the second.

Going from U28G C31U A70U to C29A G39C, the yeast fitness rises from 0.543 to 0.817.

First: U28C G63C U64A C66G
Second: U28C C66G
The yeast fitness of the first is lower: ≤ 0.5 for the first, 0.72 for the second.

Going from U28C C66U to U28G G51C U64A C66U, the yeast fitness falls from 0.907 to ≤ 0.5.

Going from C29A G58A to C29A A42G A45U G50A, the yeast fitness falls from 0.653 to 0.534.

First: C29A U59C
Second: U28G A37C C55U
The yeast fitness of the first is higher: 0.688 for the first, ≤ 0.5 for the second.

C29A C46U A57G and U28C C34G G38C A45C cannot be ordered by yeast fitness: ≤ 0.5 for the first, ≤ 0.5 for the second.

First: C29A C60G
Second: C29G A43U C46U
The yeast fitness of the first is higher: 0.584 for the first, ≤ 0.5 for the second.

Going from U28G C31G A57C C66U to C29G A36U C49U, the yeast fitness rises from ≤ 0.5 to 0.538.

Going from U28G A40U A69C to C29A G39C A57G C61U C66U, the yeast fitness falls from 0.629 to 0.561.

U28C C34A C49G G51C and C29A C62U G68A cannot be ordered by yeast fitness: ≤ 0.5 for the first, ≤ 0.5 for the second.

Compared with U28C G39U C49A C55U, C29G A42C is higher in yeast fitness: ≤ 0.5 for the first, 0.685 for the second.

Compared with C29G A42G, C29G A42U is higher in yeast fitness: 0.694 for the first, 0.712 for the second.

First: U28G C31U C49G
Second: C29A U32C A42U G67A
The yeast fitness of the first is lower: ≤ 0.5 for the first, 0.522 for the second.

Going from U28G C31U G68A to U28C U47C, the yeast fitness rises from ≤ 0.5 to 0.915.

First: U28C C55U C66G
Second: C29A A45G
The yeast fitness of the first is lower: ≤ 0.5 for the first, 0.578 for the second.

First: C29A A45U
Second: U28C G41C C62A
The yeast fitness of the first is higher: 0.524 for the first, ≤ 0.5 for the second.

U28C C31U A36G G63C and C29G A37G C60U A69C cannot be ordered by yeast fitness: ≤ 0.5 for the first, ≤ 0.5 for the second.

Compared with C29G A42G G52C, U28C C30U A45C G58A G67U is lower in yeast fitness: 0.702 for the first, ≤ 0.5 for the second.

Going from C29G A36G A43U C66A to C29A G48C A69C, the yeast fitness rises from ≤ 0.5 to 0.531.

C29A G50C A70U and C29A C30A G58A cannot be ordered by yeast fitness: ≤ 0.5 for the first, ≤ 0.5 for the second.

Compared with C29A A42U C46A G63A, U28G U47C is higher in yeast fitness: ≤ 0.5 for the first, 0.824 for the second.

First: C29A A69G
Second: U28C C55U A57C
The yeast fitness of the first is higher: 0.6 for the first, ≤ 0.5 for the second.

Compared with C29A C34G A57C, C29A C33G C61U is higher in yeast fitness: ≤ 0.5 for the first, 0.619 for the second.

Compared with C29A G48C A70G, C29A C33U U47A is lower in yeast fitness: 0.54 for the first, ≤ 0.5 for the second.

C29A C61G C66U A69U and U28G G38A A57C cannot be ordered by yeast fitness: ≤ 0.5 for the first, ≤ 0.5 for the second.

C29A C30A G50A A70C and U28C U47A C61G G67C cannot be ordered by yeast fitness: ≤ 0.5 for the first, ≤ 0.5 for the second.

First: U28C G52A A69U
Second: C29G A40C
The yeast fitness of the first is lower: 0.592 for the first, 0.685 for the second.

Going from C29G A40U to C29A C62U U64C, the yeast fitness falls from 0.555 to 0.554.

First: U28C C55U
Second: U28C C55A
The yeast fitness of the first is higher: 0.685 for the first, 0.564 for the second.

C29A A40G C55U and C29G A57C U59G cannot be ordered by yeast fitness: ≤ 0.5 for the first, ≤ 0.5 for the second.

First: U28C C62U U64C
Second: C29A U35C
The yeast fitness of the first is higher: 0.7 for the first, ≤ 0.5 for the second.

First: U28C C30U U59C
Second: U28G C30A
The yeast fitness of the first is lower: ≤ 0.5 for the first, 0.645 for the second.

C29A C31U A40U and C29G A37G A45U G68C cannot be ordered by yeast fitness: ≤ 0.5 for the first, ≤ 0.5 for the second.

Going from U28C C61G G67A to C29A C31G C60A, the yeast fitness rises from ≤ 0.5 to 0.656.

Compared with U28G A37G G50C, U28C G51A C55U C66G is higher in yeast fitness: 0.528 for the first, 0.553 for the second.

Going from C29A C49G to C29A C30U C49U, the yeast fitness falls from 0.623 to ≤ 0.5.

Compared with C29A A36C, U28G U32A G38C is higher in yeast fitness: 0.634 for the first, 0.653 for the second.

First: U28C C46U
Second: C29A U35A G67C
The yeast fitness of the first is higher: 0.911 for the first, ≤ 0.5 for the second.

Going from U28G C31U to U28G C31G, the yeast fitness rises from 0.544 to 0.629.

U28G A37C C55U A65U and C29G A36G A40U cannot be ordered by yeast fitness: ≤ 0.5 for the first, ≤ 0.5 for the second.

C29G A42C G52C U59A and U28G C29A G41C A43U U47C C66G cannot be ordered by yeast fitness: ≤ 0.5 for the first, ≤ 0.5 for the second.

C29A G52C G68A and C29A G51C cannot be ordered by yeast fitness: ≤ 0.5 for the first, ≤ 0.5 for the second.

Compared with C29A G51A, C29A A43U A57C is higher in yeast fitness: 0.544 for the first, 0.642 for the second.

Going from U28G C30G A40C A42U to U28G C34A, the yeast fitness rises from ≤ 0.5 to 0.568.

First: C29G A43C G67C
Second: C29G A37C G58A
The yeast fitness of the first is higher: 0.654 for the first, ≤ 0.5 for the second.

Going from U28G G41C to C29A G48A, the yeast fitness rises from 0.551 to 0.688.

Going from C29A G48C to C29A U47C A57C U59A, the yeast fitness falls from 0.613 to ≤ 0.5.

Compared with U28C C33U G41A A69U, U28G U64G is higher in yeast fitness: ≤ 0.5 for the first, 0.628 for the second.

U28G G51A C62G and U28G C34U G38A cannot be ordered by yeast fitness: ≤ 0.5 for the first, ≤ 0.5 for the second.

Compared with C29G A37G, U28C C46A C62A U64A is lower in yeast fitness: 0.599 for the first, ≤ 0.5 for the second.

Going from C29A U47A G68C to C29A A43G, the yeast fitness rises from ≤ 0.5 to 0.645.

Compared with C29A A43U, C29A C34U A36U C61U G67U is lower in yeast fitness: 0.585 for the first, ≤ 0.5 for the second.

Compared with U28G A36G A45G, U28G C61G is lower in yeast fitness: 0.718 for the first, 0.634 for the second.

Compared with U28G C61U, C29A U54G is lower in yeast fitness: 0.808 for the first, ≤ 0.5 for the second.

Going from U28G U32A to U28C C29U G63C A65U, the yeast fitness falls from 0.678 to ≤ 0.5.

First: U28C G68A
Second: U28C U59C G67A
The yeast fitness of the first is higher: 0.839 for the first, 0.532 for the second.

Compared with C29A A42G A57C, U28C C31U A36C G41C U47A is lower in yeast fitness: 0.592 for the first, ≤ 0.5 for the second.

C29A A45C C49U C66U and U28G A36U C46U C61U cannot be ordered by yeast fitness: ≤ 0.5 for the first, ≤ 0.5 for the second.

First: U28G A36G C66U
Second: C29G A37U G52A
The yeast fitness of the first is higher: 0.582 for the first, 0.546 for the second.

C29A C46A A70G and U28C C30G C49G cannot be ordered by yeast fitness: ≤ 0.5 for the first, ≤ 0.5 for the second.

U28G C34G G44C U64G and C29A C30U G58A cannot be ordered by yeast fitness: ≤ 0.5 for the first, ≤ 0.5 for the second.

In the case of C29G A40U A43G C46G U64A, the yeast fitness is reported as ≤ 0.5.
